ChEMBL document CHEMBL4257481, “Synthesis and radioprotective effects of novel benzyl naphthyl sulfoxide (sulfone) derivatives transformed from Ex-RAD” (Medchemcomm, 2018)
Calls of active or inactive are those of the source. The rule behind the calls is not given here.

Assays:
HUVEC [1] = test: Radioprotective activity against 60Co gamma-irradiation-mediated cytotoxicity in HUVEC assessed as increase in survival rate at 40 uM preincubated for 24 hrs followed by gamma-irradiation and measured after 4 days by MTS assay relative to control; type: functional, cell-based; details: Homo sapiens
Summary of the method: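 HUVECs seeded at 4000 cells/mL in RPMI-1640 with 10% FBS. After 24 h, compound added at 40 µM (diluted from 100 mM DMSO stock) for 24 h, then 8.0 Gy 60Co γ at 0.93 Gy/min. Cells grown 4 days with medium changed every 2 days, then MTS for 3 h at 37 °C and A492 read. Survival = blank-corrected OD relative to unirradiated cells; mean of three experiments.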

HUVEC [2] = test: Cytotoxicity against HUVEC at 100 uM after 24 hrs by MTS assay; type: cell-based; details: human
Summary of the method: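 HUVECs grown in RPMI-1640 with 10% FBS and penicillin/streptomycin, pH 7.2, 37 °C, 5% CO2, then trypsinized at 80% confluence. Compound exposure at 100 µM, with viability read by MTS tetrazolium assay.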

HUVEC [3] = test: Radioprotective activity against 60Co gamma-irradiation-mediated cytotoxicity in HUVEC assessed as survival rate at 20 uM preincubated for 24 hrs followed by gamma-irradiation and measured after 4 days by MTS assay relative to control; type: functional; details: Homo sapiens, light or radiation study, read-out: Survival
Summary of the method: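 HUVECs in RPMI-1640 with 10% FBS, seeded 4000 cells per mL. After 24 h, exposed to compound from a 100 mM DMSO stock (final 20 µM) for 24 h. Then ⁶⁰Co γ-irradiated at 8.0 Gy, 0.93 Gy min⁻¹, and cultured 4 days with medium changes. MTS added for 3 h at 37 °C and A492 read. Survival calculated relative to non-irradiated cells; mean of three independent experiments.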

HUVEC [4] = test: Radioprotective activity against 60Co gamma-irradiation-induced DNA damage in HUVEC after 24 hrs by comet assay; type: functional, cell-based; details: Homo sapiens
Summary of the method: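 HUVECs (RPMI-1640, 10% FBS) incubated with compound 24 h, then given 6.0 Gy 60Co γ at 0.93 Gy/min. At 24 h post-irradiation, cells (1 × 10^5/mL) were embedded in comet agarose and lysed 30 min at 4 °C. Alkaline unwinding (300 mM NaOH, 1 mM EDTA, pH > 13) ran 30 min, then electrophoresis at 1.0 V/cm, 20 min. Vista green stain; tail length (µm) of 50 comets/slide; three repeats.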

Mus musculus [5] = test: Radioprotective activity against 60Co gamma-irradiation-induced toxicity in C57/BL mouse assessed as survival rate at 300 mg/kg, ip administered 15 mins and 24 hrs prior to irradiation and measured over 30 days post irradiation (reference value: 50%); type: functional; details: light or radiation study
Mus musculus [6] = test: Radioprotective activity against 60Co gamma-irradiation-induced body weight loss in C57/BL mouse assessed as increase in body weight at 300 mg/kg, ip administered 15 mins and 24 hrs prior to irradiation and measured over 10 to 30 days post irradiation; type: functional, organism-based
Mus musculus [7] = test: Radioprotective activity against 60Co gamma-irradiation-induced toxicity in C57/BL mouse assessed as survival rate at 300 mg/kg, sc administered 15 mins and 24 hrs prior to irradiation and measured over 30 days post irradiation (reference value: 50%); type: functional; details: light or radiation study
Mus musculus [8] = test: Radioprotective activity against 60Co gamma-irradiation-induced toxicity in C57/BL mouse assessed as survival rate at 5 mg/kg, ig administered 24 hrs prior to irradiation and measured over 30 days post irradiation (reference value: 50%); type: functional; details: light or radiation study, po

SMILES	Activity (HUVEC [1])	Activity (HUVEC [2])	viability at 20 µM (HUVEC [3]) [%]	Activity (HUVEC [4])	survival at 300 mg/kg (Mus musculus [5]) [%]	Activity (Mus musculus [6])	survival at 300 mg/kg (Mus musculus [7]) [%]	survival at 5 mg/kg (Mus musculus [8]) [%]
[O-][S+](Cc1ccc(Br)cc1)c1ccc2ccccc2c1 (centres undefined)	Active	Non-Toxic	59.3	–	–	–	–	–
[O-][S+](Cc1ccc(Cl)cc1)c1ccc2ccccc2c1 (centres undefined)	Active	Non-Toxic	57.2	–	–	–	–	–
[O-][S+](Cc1ccccc1F)c1ccc2cc(Br)ccc2c1 (centres undefined)	Active	Non-Toxic	51.3	–	–	–	–	–
[O-][S+](Cc1ccc(F)cc1)c1ccc2ccccc2c1 (centres undefined)	Active	Non-Toxic	52	–	–	–	–	–
O=S(=O)(Cc1ccccc1F)c1ccc2cc(Br)ccc2c1	Active	Non-Toxic	52.4	–	–	–	–	–
O=S(=O)(Cc1ccccc1Cl)c1ccc2cc(Br)ccc2c1	Active	Non-Toxic	56.7	–	–	–	–	–
[O-][S+](Cc1ccc(F)cc1)c1ccc2cc(Br)ccc2c1 (centres undefined)	Active	Non-Toxic	77.2	Active	100	Active	–	–
O=S(=O)(Cc1ccc(Br)cc1)c1ccc2cc(Br)ccc2c1	Active	Non-Toxic	53.1	–	–	–	–	–
[O-][S+](Cc1cccc(Cl)c1)c1ccc2cc(Br)ccc2c1 (centres undefined)	Active	Non-Toxic	55.1	–	–	–	–	–
O=C(O)c1ccc(/C=C/S(=O)(=O)Cc2ccc(Cl)cc2)cc1 [RECILISIB SODIUM]	Active	–	57.5	–	–	–	60	–
C#C[C@]1(O)[C@H](O)C[C@H]2[C@@H]3CCc4cc(OC5CCCC5)ccc4[C@H]3CC[C@@]21C [NYLESTRIOL]	–	–	–	–	–	–	–	100
